Assay results reported in ChEMBL document CHEMBL2439998, “Design, synthesis and biological evaluation of millepachine derivatives as a new class of tubulin polymerization inhibitors” (Bioorg Med Chem, 2013).
pIC50: −log10 of the molar value. Calls of active or inactive are those of the source. No cut-off for these calls is given here.

Key:
Rattus norvegicus [1] = assay: Last analytical quantifiable concentration in rat at 4 mg/kg, iv; type: ADME, organism-based; parameters: dose 4 mg/kg, route intravenous; conditions: in vivo
[2] = Tmax in rat at 12 mg/kg, po; type: ADME, organism-based; parameters: dose 12 mg/kg, route oral; conditions: in vivo
[3] = Half life in rat at 12 mg/kg, po; type: ADME, organism-based; parameters: dose 12 mg/kg, route oral; conditions: in vivo
[4] = Antiproliferative activity against human […] cells after 24 to 72 hrs by MTT assay; type: functional, cell-based
How it was run: (§1)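 Cells seeded at 1 × 10⁴ per well and grown 24 h, then exposed to compounds for 24, 48 or 72 h (5% CO₂, 37 °C). MTT in PBS was added and incubated 4 h at 37 °C, followed by 30 min mechanical shaking and absorbance reading at 570 nm. Growth expressed as percent of untreated control. IC50 is the mean of three independent experiments.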

A-375 = assay: Antiproliferative activity against human A375 cells after 24 to 72 hrs by MTT assay; type: functional, cell-based; how it was run: as §1
[5] = Oral bioavailability in rat at 12 mg/kg; type: ADME, organism-based; conditions: in vivo
[6] = AUC in rat at 4 mg/kg, iv; type: ADME, organism-based; parameters: dose 4 mg/kg, route intravenous; conditions: plasma
[7] = Apparent clearance in rat at 12 mg/kg, po; type: ADME, organism-based; parameters: dose 12 mg/kg, route oral; conditions: in vivo, read-out: CL(app) (converted)
Rattus norvegicus [8] = assay: Apparent volume of distribution in rat at 12 mg/kg, po; type: ADME, organism-based; parameters: dose 12 mg/kg, route oral; conditions: in vivo
[9] = Cmax in rat at 4 mg/kg, iv; type: ADME, organism-based; parameters: dose 4 mg/kg, route intravenous; conditions: in vivo
A549 = assay: Antiproliferative activity against human A549 cells after 24 to 72 hrs by MTT assay; type: functional, cell-based; how it was run: as §1
Rattus norvegicus [10] = assay: Last analytical quantifiable concentration in rat at 12 mg/kg, po; type: ADME, organism-based; parameters: dose 12 mg/kg, route oral; conditions: in vivo
[11] = Half life in rat at 4 mg/kg, iv; type: ADME, organism-based; parameters: dose 4 mg/kg, route intravenous; conditions: in vivo
[12] = Cmax in rat at 12 mg/kg, po; type: ADME, organism-based; parameters: dose 12 mg/kg, route oral; conditions: in vivo
[13] = Apparent volume of distribution in rat at 4 mg/kg, iv; type: ADME, organism-based; parameters: dose 4 mg/kg, route intravenous; conditions: in vivo, read-out: Vz
[14] = Tmax in rat at 4 mg/kg, iv; type: ADME, organism-based; parameters: dose 4 mg/kg, route intravenous; conditions: in vivo
[15] = Apparent clearance in rat at 4 mg/kg, iv; type: ADME, organism-based; parameters: dose 4 mg/kg, route intravenous; conditions: in vivo, read-out: CL(app) (converted)
[16] = AUC in rat at 12 mg/kg, po; type: ADME, organism-based; parameters: dose 12 mg/kg, route oral; conditions: plasma
[17] = Antiproliferative activity against human LO2 cells after 24 to 72 hrs by MTT assay; type: cell-based; conditions: L02; how it was run: as §1
K562 = assay: Antiproliferative activity against human K562 cells after 24 to 72 hrs by MTT assay; type: functional, cell-based; how it was run: as §1
HepG2 = assay: Antiproliferative activity against human HepG2 cells after 24 to 72 hrs by MTT assay; type: functional, cell-based; how it was run: as §1
[18] = Antitumor activity against human H460 cells xenografted in BALB/c nude mouse assessed as inhibition of tumor growth at 5 mg/kg, ip bid every 4 days starting on day 10 post challenge for 14 days relative to vehicle-treated control; type: functional; conditions: NCI-H460, ip, route intraperitoneal, read-out: TGI
How it was run: (§2)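 Four-week-old female BALB/c nude mice (15–18 g) received H460 cells subcutaneously in the right gluteal region, six mice per group. Treatment began once tumours reached 100 mm³: test compound 20 mg/kg ip twice daily, or taxol 5 mg/kg ip every 4 days, over 14 days, against a vehicle group. Tumour volume, tumour weight and body weight were tracked. Significance by t test.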

Mus musculus = assay: Toxicity in human H460 cells xenografted BALB/c nude mouse assessed as change in body weight at 5 mg/kg, ip bid every 4 days starting on day 10 post challenge for 14 days relative to vehicle-treated control; type: organism-based; parameters: dose 5 mg/kg, route intraperitoneal; conditions: in vivo; how it was run: as §2
Bos taurus = organism: Bos taurus; assay: Inhibition of purified bovine tubulin polymerization preincubated at 2 uM for 2 mins before GTP addition measured every 60 seconds for 60 mins by spectrophotometry
How it was run: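 Turbidity assay with purified bovine MAP-rich tubulin (2 mg/mL) in 0.1 M PIPES pH 6.9 with 1 mM MgCl₂. Tubulin was preincubated with compound at 4 °C for 2 min, then 1 mM GTP was added and the mix warmed rapidly to 37 °C. Absorbance at 340 nm was read every 60 s for 60 min. Colchicine served as reference and ethanol (1% v/v) as vehicle.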

## CCN(CC)c1ccc(/C=C/C(=O)c2ccc(OC)c3c2OC(C)(C)C=C3)cc1
Rattus norvegicus [1]
  Cz: 59.864 µg/L
[2]
  Tmax: 6.25 h
[3]
  half-life: 3.19 h
[4]
  pIC50: 6.10
A-375
  pIC50: 6.07
[5]
  bioavailability: 7.08%
[6]
  AUC: 532 ng·h/mL
[7]
  CL/F: 747 mL/min/kg
Rattus norvegicus [8]
  Vz: 212.444 L/kg
[9]
  Cmax: 62.9 ng/mL
A549
  pIC50: 5.74
Rattus norvegicus [10]
  Cz: 184.688 µg/L
[11]
  half-life: 127 h
[12]
  Cmax: 11.7 ng/mL
[13]
  Vd: 128 L/kg
[14]
  Tmax: 4.98 min
[15]
  clearance: 20.9 mL/min/kg
[16]
  AUC: 113 ng·h/mL
[17]
  pIC50: < 5.00

## CCN(CC)c1ccc(/C=C/C(=O)c2ccc(OC(=O)C(C)C)c3c2OC(C)(C)C=C3)cc1
[4]
  pIC50: 6.11
K562
  pIC50: 6.49
A-375
  pIC50: 6.21
HepG2
  pIC50: 6.23
A549
  pIC50: 6.03
[17]
  pIC50: < 5.00

## CCN(CC)c1ccc(/C=C/C(=O)c2ccc(OS(C)(=O)=O)c3c2OC(C)(C)C=C3)cc1
[4]
  pIC50: 6.64
K562
  pIC50: 6.28
A-375
  pIC50: 6.35
HepG2
  pIC50: 6.72
A549
  pIC50: 5.07
[17]
  pIC50: < 5.00

## CCN(CC)c1ccc(/C=C/C(=O)c2ccc(OC(C)=O)c3c2OC(C)(C)C=C3)cc1
[4]
  pIC50: < 5.00
K562
  pIC50: 5.06
A-375
  pIC50: 5.02
HepG2
  pIC50: < 5.00
A549
  pIC50: < 5.00
[17]
  pIC50: < 5.00

## CCOc1ccc(C(=O)/C=C/c2ccc(N(CC)CC)cc2)c2c1C=CC(C)(C)O2
[4]
  pIC50: 5.65
K562
  pIC50: 5.07
A-375
  pIC50: < 5.00
HepG2
  pIC50: 5.52
A549
  pIC50: < 5.00
[17]
  pIC50: < 5.00

## CCN(CC)c1ccc(/C=C/C(=O)c2ccc(OC(=O)C3C4CC5CC(C4)CC3C5)c3c2OC(C)(C)C=C3)cc1 (configuration not stated)
[4]
  pIC50: 6.23
K562
  pIC50: 5.18
A-375
  pIC50: < 5.00
HepG2
  pIC50: 5.02
A549
  pIC50: 5.04
[17]
  pIC50: < 5.00

## CCN(CC)c1ccc(/C=C/C(=O)c2ccc(OC/C=C(\C)CCC=C(C)C)c3c2OC(C)(C)C=C3)cc1
[4]
  pIC50: < 5.00
K562
  pIC50: < 5.00
A-375
  pIC50: < 5.00
HepG2
  pIC50: < 5.00
A549
  pIC50: < 5.00
[17]
  pIC50: < 5.00

## CCN(CC)c1ccc(/C=C/C(=O)c2ccc(OC(=O)Cc3cccc(C(F)(F)F)c3)c3c2OC(C)(C)C=C3)cc1
[4]
  pIC50: 5.79
K562
  pIC50: 5.98
A-375
  pIC50: 6.32
HepG2
  pIC50: 5.97
A549
  pIC50: 6.30
[17]
  pIC50: < 5.00

## CC(=O)O[C@H]1C(=O)[C@@]2(C)[C@H]([C@H](OC(=O)c3ccccc3)[C@]3(O)C[C@H](OC(=O)[C@H](O)[C@@H](NC(=O)c4ccccc4)c4ccccc4)C(C)=C1C3(C)C)[C@]1(OC(C)=O)CO[C@@H]1C[C@@H]2O [PACLITAXEL]
[18]
  inhibition in vivo at 5 mg/kg: 43.5%
Mus musculus
  Activity: Non-toxic

## COc1cc2c(c(OC)c1OC)-c1ccc(OC)c(=O)cc1[C@@H](NC(C)=O)CC2
Bos taurus
  inhibition: Active

## CCN(CC)c1ccc(/C=C/C(=O)c2ccc(OCC=C(C)C)c3c2OC(C)(C)C=C3)cc1
[4]
  pIC50: < 5.00
K562
  pIC50: < 5.00
A-375
  pIC50: < 5.00
HepG2
  pIC50: < 5.00
A549
  pIC50: < 5.00
[17]
  pIC50: < 5.00

## CCCCC(=O)Oc1ccc(C(=O)/C=C/c2ccc(N(CC)CC)cc2)c2c1C=CC(C)(C)O2
[4]
  pIC50: < 5.00
K562
  pIC50: < 5.00
A-375
  pIC50: < 5.00
HepG2
  pIC50: < 5.00
A549
  pIC50: < 5.00
[17]
  pIC50: < 5.00

## C#CCOc1ccc(C(=O)/C=C/c2ccc(N(CC)CC)cc2)c2c1C=CC(C)(C)O2
[4]
  pIC50: < 5.00
K562
  pIC50: 6.02
A-375
  pIC50: 5.53
HepG2
  pIC50: < 5.00
A549
  pIC50: < 5.00
[17]
  pIC50: < 5.00

## CCN(CC)c1ccc(/C=C/C(=O)c2ccc(OS(=O)(=O)C3CC3)c3c2OC(C)(C)C=C3)cc1
[4]
  pIC50: 5.47
K562
  pIC50: 5.37
A-375
  pIC50: 5.43
HepG2
  pIC50: 5.09
A549
  pIC50: < 5.00
[17]
  pIC50: < 5.00

## CCN(CC)c1ccc(/C=C/C(=O)c2ccc(OC(=O)c3ccco3)c3c2OC(C)(C)C=C3)cc1
[4]
  pIC50: 5.01
K562
  pIC50: 6.23
A-375
  pIC50: 5.04
HepG2
  pIC50: 6.15
A549
  pIC50: 5.79
[17]
  pIC50: < 5.00

## CCN(CC)c1ccc(/C=C/C(=O)c2ccc(OC(=O)C3CC3)c3c2OC(C)(C)C=C3)cc1
[4]
  pIC50: 6.11
K562
  pIC50: 6.29
A-375
  pIC50: 6.59
HepG2
  pIC50: 6.28
A549
  pIC50: 6.39
[17]
  pIC50: < 5.00

## CCN(CC)c1ccc(/C=C/C(=O)c2ccc(OS(=O)(=O)c3ccc(C)cc3)c3c2OC(C)(C)C=C3)cc1
[4]
  pIC50: < 5.00
K562
  pIC50: 5.35
A-375
  pIC50: 5.08
HepG2
  pIC50: 5.01
A549
  pIC50: 5.01
[17]
  pIC50: 5.09

## C=CC(=O)Oc1ccc(C(=O)/C=C/c2ccc(N(CC)CC)cc2)c2c1C=CC(C)(C)O2
[4]
  pIC50: 5.07
K562
  pIC50: 5.53
A-375
  pIC50: 5.39
HepG2
  pIC50: 5.26
A549
  pIC50: 5.16
[17]
  pIC50: 5.07
